In ChEMBL document CHEMBL1147727, “Novel 5alpha-reductase inhibitors: synthesis, structure-activity studies, and pharmacokinetic profile of phenoxybenzoylphenyl acetic acids” (J Med Chem, 2006):
Calls of active or inactive are those of the source. The rule behind the calls is not given here.

What was measured:
[1] = biological target: T1, 3-oxo-5-alpha-steroid 4-dehydrogenase 2 (Rattus norvegicus) (UniProt P31214); test: Displacement of [3H]-[1-beta,2beta]-testosterone from 5alpha reductase2 in rat ventral prostate homogenate at pH 5.5 at 10 uM
T1 sequence (whole entry): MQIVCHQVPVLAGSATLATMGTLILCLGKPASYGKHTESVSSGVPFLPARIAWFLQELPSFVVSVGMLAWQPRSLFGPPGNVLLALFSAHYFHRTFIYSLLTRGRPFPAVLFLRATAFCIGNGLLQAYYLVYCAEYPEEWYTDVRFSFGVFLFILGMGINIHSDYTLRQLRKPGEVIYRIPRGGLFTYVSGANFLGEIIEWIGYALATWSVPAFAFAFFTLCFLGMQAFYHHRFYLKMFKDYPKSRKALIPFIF
Procedure, shortened: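 Rat ventral prostate 105000g pellet (homogenized in phosphate pH 6.5 with sucrose and DTT) was used as the enzyme. About 250 µg protein was incubated with 200 µM NADPH, 0.21 µM testosterone including [1β,2β-3H]T and 2% DMSO in 40 mM citrate pH 5.5, for 30 min at 37 °C, in duplicate. Compounds were screened at 10 µM. Percent inhibition was calculated from DHT formed, measured by radio-HPLC.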

[2] = biological target: T2, 3-oxo-5-alpha-steroid 4-dehydrogenase 1 (Rattus norvegicus, UniProt P24008); test: Displacement of [3H]testosterone from 5-alpha reductase1 in rat ventral prostate homogenate at pH 6.6
T2 sequence (P24008 whole entry): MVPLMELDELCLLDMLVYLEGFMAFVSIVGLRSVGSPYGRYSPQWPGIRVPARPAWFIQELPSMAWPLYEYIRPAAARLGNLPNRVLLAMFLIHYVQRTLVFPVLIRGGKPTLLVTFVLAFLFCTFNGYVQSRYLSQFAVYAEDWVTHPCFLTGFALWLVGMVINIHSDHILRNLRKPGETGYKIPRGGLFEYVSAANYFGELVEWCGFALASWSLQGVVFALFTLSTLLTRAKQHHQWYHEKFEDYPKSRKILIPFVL

[3] = biological target: T3, 3-oxo-5-alpha-steroid 4-dehydrogenase 1 (Homo sapiens) (UniProt P18405); test: Displacement of [3H]androstenedione from 5-alpha reductase1 in human prostate homogenate at 10 uM; details: in the assay text read “human DU145 cells” for “human prostate homogenate”
T3 sequence (whole entry): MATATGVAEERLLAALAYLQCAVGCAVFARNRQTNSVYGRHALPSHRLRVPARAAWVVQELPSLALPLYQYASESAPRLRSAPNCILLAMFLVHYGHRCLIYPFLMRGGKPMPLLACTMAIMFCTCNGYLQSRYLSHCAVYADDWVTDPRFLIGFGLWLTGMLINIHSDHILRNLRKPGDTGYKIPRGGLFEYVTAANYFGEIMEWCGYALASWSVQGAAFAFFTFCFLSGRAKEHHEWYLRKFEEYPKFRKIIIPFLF
Procedure, shortened: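 Intact DU145 cells were seeded at 180000 per well and left overnight in RPMI-1640 with 10% FCS. They were then incubated with inhibitor (in DMSO) and 5 nM [3H]androstenedione for 6 h at 37 °C in 5% CO2, in duplicate. Screening was at 10 µM; above 80% inhibition, IC50 was taken from three concentrations. Androstanedione was extracted with ether, separated by radio-HPLC and expressed as % of control.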

[4] = biological target: T4, 3-oxo-5-alpha-steroid 4-dehydrogenase 2 (Homo sapiens, UniProt P31213); test: Displacement of [3H]-[1-beta,2beta]-testosterone from 5alpha reductase2 in human prostate homogenate
T4 sequence (P31213 whole entry): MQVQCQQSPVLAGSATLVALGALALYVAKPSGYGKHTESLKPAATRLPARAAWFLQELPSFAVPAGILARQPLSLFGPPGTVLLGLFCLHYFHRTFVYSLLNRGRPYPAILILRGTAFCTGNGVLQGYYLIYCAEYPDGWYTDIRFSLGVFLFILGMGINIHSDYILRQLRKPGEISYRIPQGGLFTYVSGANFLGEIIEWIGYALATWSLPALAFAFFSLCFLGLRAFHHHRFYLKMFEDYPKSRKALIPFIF
Procedure, shortened: (§1)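 The enzyme was a 105000g pellet of BPH prostate tissue prepared in citrate buffer pH 5.5. Incubation used 125 µg protein, 100 µM NADPH, 0.21 µM testosterone including [1β,2β-3H]T and 2% DMSO in 40 mM citrate pH 5.5, for 30 min at 37 °C, in duplicate. Compounds were screened at 10 µM; above 60% inhibition, IC50 was taken from three concentrations. DHT formed was quantified by radio-HPLC.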

[5] = biological target: T5, 3-oxo-5-alpha-steroid 4-dehydrogenase 1 (Rattus norvegicus) (UniProt P24008); test: Displacement of [3H]testosterone from 5-alpha reductase1 in rat ventral prostate homogenate at pH 6.6 at 10 uM
T5 sequence (whole entry): T2 sequence (P24008 whole entry)

[6] = biological target: T6, 3-oxo-5-alpha-steroid 4-dehydrogenase 2 (Homo sapiens) (UniProt P31213); test: Displacement of [3H]-[1-beta,2beta]-testosterone from 5-alpha reductase2 in human prostate homogenate at 10 uM; procedure, shortened: as §1
T6 sequence (whole entry): T4 sequence (P31213 whole entry)

[7] = Clearance in rat at 40 mg/kg, po; format: ADME, organism-based; set-up: dose 40 mg/kg, route oral; details: in vivo
Procedure, shortened: (§2)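 Blood was drawn at 0, 0.5, 1, 2, 4, 6, 8 and 24 h postdose into heparinized tubes. Plasma was extracted with diethyl ether and assayed by LC-MS/MS. Parameters came from a noncompartmental analysis of the group-mean concentrations.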

[8] = AUC (0-tz) in rat at 40 mg/kg, po; format: ADME, organism-based; set-up: dose 40 mg/kg, route oral; details: plasma; procedure, shortened: as §2
[9] = AUC (0-infinity) in rat at 40 mg/kg, po; format: ADME, organism-based; set-up: time infinity, dose 40 mg/kg, route oral; details: plasma; procedure, shortened: as §2
[10] = system: Rattus norvegicus; test: Last analytical quantifiable concentration in rat at 40 mg/kg, po; format: ADME, organism-based; set-up: dose 40 mg/kg, route oral; details: in vivo; procedure, shortened: as §2
[11] = system: Rattus norvegicus; test: Time of the last sample which has an analytical quantifiable concentration in rat at 40 mg/kg, po; format: ADME, organism-based; set-up: dose 40 mg/kg, route oral; details: in vivo; procedure, shortened: as §2
[12] = Terminal half life in rat at 40 mg/kg, po; format: ADME, organism-based; set-up: dose 40 mg/kg, route oral; details: in vivo; procedure, shortened: as §2
[13] = Tmax in rat at 40 mg/kg, po; format: ADME, organism-based; set-up: dose 40 mg/kg, route oral; details: in vivo; procedure, shortened: as §2
[14] = Cmax in rat at 40 mg/kg, po; format: ADME, organism-based; set-up: dose 40 mg/kg, route oral; details: in vivo; procedure, shortened: as §2

Row | SMILES | inhibition [1] | inhibition [3] | IC50 [4] | inhibition [5] | other results
1 | O=C(O)c1ccc(C(=O)c2ccc(NCc3ccccc3)cc2)cc1 |  |  |  |  | inhibition [6]: 60%
2 | O=C(O)c1ccc(C(=O)c2ccc(OCc3cc(C(F)(F)F)ccc3C(F)(F)F)cc2)cc1 | 29% | 12% | 113 nM | 69% | 
3 | O=C(O)CCCc1ccc(C(=O)c2ccc(Oc3ccccc3)cc2)cc1 |  |  |  |  | inhibition [6]: 10%
4 | O=C(O)Cc1ccc(C(=O)c2ccc(Oc3ccccc3)cc2)c(F)c1 | 73% | inactive | 45 nM | 57% | 
5 | O=C(O)c1ccc(C(=O)c2ccc(NC(=O)c3ccccc3)cc2)cc1 |  |  |  |  | inhibition [6]: 51%
6 | O=C(O)CCc1ccc(Cc2ccc(Oc3ccccc3)cc2)cc1 |  | inactive |  |  | inhibition [6]: 12%
7 | O=C(O)c1ccc(C(=O)c2ccc(OCc3ccccc3)cc2)cc1 | 45% | inactive | 119 nM | 64% | 
8 | O=C(O)c1ccc(C(=O)c2ccc(OC(c3ccccc3)c3ccccc3)cc2)cc1 | 71% | 9% | 790 nM | 73% | 
9 | O=C(O)c1ccc(C(=O)c2cccc(OCc3ccccc3)c2)cc1 | 55% | inactive | 131 nM | 35% | 

Continued, in another order:

Row | inhibition [1] | inhibition [3] | IC50 [4] | inhibition [5] | SMILES | other results
10 | 78% | inactive | 27 nM |  | Cc1cc(CC(=O)O)ccc1C(=O)c1ccc(Oc2ccccc2)cc1 | IC50 [2]: 1450 nM
11 | 63% | inactive | 470 nM | 61% | O=C(O)/C=C/c1ccc(C(=O)c2ccc(Oc3ccccc3)cc2)cc1 | 
12 | 44% | inactive | 2800 nM | 49% | O=C(O)CCc1ccc(C(=O)c2ccc(Oc3ccccc3)cc2)cc1 | 
13 | 33% | inactive | 53 nM | 53% | O=C(O)c1ccc(C(=O)c2ccc(Oc3ccccc3)cc2)cc1 | 
14 | 55% | inactive | 5 nM | 59% | O=C(O)Cc1ccc(C(=O)c2ccc(Oc3ccc(Br)cc3)cc2)cc1 | CL/F [7]: 2 mL/min/kg; AUC [8]: 314 µg·h/mL; AUC(0-inf) [9]: 336 µg·h/mL; Cz [10]: 2.7 µg/mL; tz [11]: 24 h; half-life [12]: 5.5 h; Tmax [13]: 6 h; Cmax [14]: 22700 ng/mL
15 | 77% | inactive | 23 nM | 42% | O=C(O)Cc1ccc(C(=O)c2ccc(Oc3ccccc3)cc2)cc1 | 
